These results are taken from ChEMBL document CHEMBL1145281, “Potent bombesin-like peptides for GRP-receptor targeting of tumors with 99mTc: a preclinical study” (J Med Chem, 2005).

Test [1] deals with T1, Gastrin-releasing peptide receptor (Homo sapiens, UniProt P30550). Put plainly: Inhibition of gastrin releasing peptide receptor expressed in human prostate cancer cells. Type of test: cell-based, Cancer cell lines.
The target in test [2] is T2, Bombesin receptor subtype-3 (Homo sapiens, UniProt P32247).
T2 sequence (P32247 whole entry): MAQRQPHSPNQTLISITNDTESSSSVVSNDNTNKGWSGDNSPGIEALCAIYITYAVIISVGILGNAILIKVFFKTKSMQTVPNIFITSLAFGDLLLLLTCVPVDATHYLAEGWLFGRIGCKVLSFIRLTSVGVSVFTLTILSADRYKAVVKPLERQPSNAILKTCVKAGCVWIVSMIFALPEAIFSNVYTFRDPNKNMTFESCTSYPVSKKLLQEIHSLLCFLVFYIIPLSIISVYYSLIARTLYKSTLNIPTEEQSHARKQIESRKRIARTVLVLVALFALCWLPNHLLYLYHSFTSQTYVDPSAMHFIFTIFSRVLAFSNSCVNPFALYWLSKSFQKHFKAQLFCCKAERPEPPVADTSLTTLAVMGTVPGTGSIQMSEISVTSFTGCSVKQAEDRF
Put plainly: Inhibition of bombesin subtype 3 receptor expressed in human lung carcinoids.

In test [3] the target is T1, Gastrin-releasing peptide receptor. Put plainly: Displacement of [125 I-Tyr4]BB from human gastrin releasing peptide receptor expressed in PC-3 cell membranes.
The test system of a further test is PC-3. Put plainly: Equilibrium constant of compound for binding to the active sites in human PC-3 cell membranes. It is filed as functional. In short, it runs like this: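 Saturation binding of 99mTc/99gTc-labelled peptides in PC-3 membrane homogenates (50 μg protein), 0.06–12 nM total peptide, two triplicate sets for total and nonspecific binding. HEPES pH 7.6 buffer with 1% BSA, 5.5 mM MgCl2, 35 μM bacitracin. 1 h at 37 °C. Nonspecific binding defined with [Tyr4]BB. Kd from Scatchard analysis.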

T1 sequence (P30550 whole entry): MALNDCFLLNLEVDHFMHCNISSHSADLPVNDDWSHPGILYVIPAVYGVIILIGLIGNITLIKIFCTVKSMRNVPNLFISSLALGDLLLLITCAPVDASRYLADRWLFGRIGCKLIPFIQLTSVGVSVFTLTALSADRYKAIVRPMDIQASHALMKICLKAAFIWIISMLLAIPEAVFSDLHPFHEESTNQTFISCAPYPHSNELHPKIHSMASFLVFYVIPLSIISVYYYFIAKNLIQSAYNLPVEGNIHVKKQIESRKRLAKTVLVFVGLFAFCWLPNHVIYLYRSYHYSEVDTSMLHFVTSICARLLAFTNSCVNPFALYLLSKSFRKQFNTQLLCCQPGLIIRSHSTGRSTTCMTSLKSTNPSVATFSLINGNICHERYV

Take `CCCC[C@H](NC(=O)[C@H](CC(C)C)NC(=O)[C@H](Cc1c[nH]cn1)NC(=O)CNC(=O)[C@@H](NC(=O)[C@H](C)NC(=O)[C@H](Cc1c[nH]c2ccccc12)NC(=O)[C@H](CCC(N)=O)NC(=O)[C@H](CC(N)=O)NC(=O)CNC(=O)[C@H](Cc1ccc(O)cc1)NC(=O)[C@H](CCCN=C(N)N)NC(=O)[C@H](CCC(N)=O)NC(=O)[C@@H]1CCCN1C(=O)C(CNCCN)CNCCN)C(C)C)C(N)=O`: the values for the 50% inhibitory concentration (IC50) in test [1], in test [2] and in test [3] were 1.94 nM, greater than 100 nM and 0.15 nM, respectively.
Consider `CCCC[C@H](NC(=O)[C@H](CC(C)C)NC(=O)[C@H](Cc1c[nH]cn1)NC(=O)CNC(=O)[C@@H](NC(=O)[C@H](C)NC(=O)[C@H](Cc1c[nH]c2ccccc12)NC(=O)[C@H](CCC(N)=O)NC(=O)COCC(=O)Nc1ccc(CC(CNCCN)CNCCN)cc1)C(C)C)C(N)=O`, for which the IC50 was 1.3 nM in test [1], greater than 100 nM in test [2] and 0.6 nM in test [3]. The molecule further registered a Kd in the test with PC-3 of 0.14 nM.
In the same order, the values of `CSCC[C@H](NC(=O)[C@H](CC(C)C)NC(=O)[C@H](Cc1c[nH]cn1)NC(=O)CNC(=O)[C@@H](NC(=O)[C@H](C)NC(=O)[C@H](Cc1c[nH]c2ccccc12)NC(=O)[C@H](CCC(N)=O)NC(=O)COCC(=O)Nc1ccc(CC(CNCCN)CNCCN)cc1)C(C)C)C(N)=O` are 0.65 nM, 37 nM, 0.08 nM and 0.07 nM.
